Test results as given in ChEMBL document CHEMBL4052590, “Anti-Osteoporotic Activity of Harpagoside by Upregulation of the BMP2 and Wnt Signaling Pathways in Osteoblasts and Suppression of Differentiation in Osteoclasts” (J Nat Prod, 2017).
The source made the active and inactive calls. No cut-off for these calls is given here.

Columns and labels:
[1] = Cytotoxicity against mouse MC3T3-E1 cells assessed as cell viability up to 4 uM after 72 hrs by MTT assay; format: cell-based; conditions: read-out: Activity
Summary of the method: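 MC3T3-E1 cells (1 × 10^4 cells/mL) exposed to a range of concentrations for 72 h at 37 °C, 5% CO2. MTT added (500 μg/mL final) for 4 h, formazan dissolved in DMSO, A570 read. Viability given as % of solvent control; IC50 by nonlinear regression of % survival versus concentration.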

MC3T3-E1 [2] = assay: Upregulation of OPG protein expression in mouse MC3T3-E1 cells up to 4 uM after 48 hrs in presence of ascorbic acid and beta-glycerophosphate by Western blot analysis; format: functional, cell-based
MC3T3-E1 [3] = assay: Decrease in RANKL mRNA expression in mouse MC3T3-E1 cells at up to 4 uM after 48 hrs in presence of ascorbic acid and beta-glycerophosphate by real-time PCR analysis; format: functional, cell-based
MC3T3-E1 [4] = assay: Downregulation of RANKL protein expression in mouse MC3T3-E1 cells up to 4 uM after 48 hrs in presence of ascorbic acid and beta-glycerophosphate by Western blot analysis; format: functional, cell-based
Summary of the method: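 MC3T3-E1 cells given 400 μM ascorbic acid plus 5 mM β-glycerophosphate, exposed to test compound or not for 48 h. Lysed in boiling SDS sample buffer, protein measured by BCA. 40−50 μg of lysate run on 8% or 10% SDS-PAGE and transferred to PVDF. Blocked in 5% milk, probed with primary antibodies for 3 h at room temperature or overnight at 4 °C, detected by ECL.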

MC3T3-E1 [5] = assay: Increase in ALP mRNA expression in 2 days differentiated mouse MC3T3-E1 cells up to 4 uM after 48 hrs in presence of ascorbic acid and beta-glycerophosphate by real-time PCR analysis; format: functional, cell-based
Summary of the method: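 MC3T3-E1 cells stimulated with 400 μM ascorbic acid and 5 mM β-glycerophosphate, with or without compound, 48 h. TRIzol RNA, real-time RT-PCR: 40 cycles of 95 °C 20 s, 56 °C 20 s, 72 °C 30 s. Ct of each transcript […] β-actin Ct, expressed relative to control samples.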

MC3T3-E1 [6] = assay: Upregulation of ALP protein expression in 2 days differentiated mouse MC3T3-E1 cells up to 4 uM after 48 hrs in presence of ascorbic acid and beta-glycerophosphate by Western blot analysis; format: functional, cell-based
Mus musculus [7] = species: Mus musculus; assay: Activation of Wnt signaling pathway in mouse MC3T3-E1 cells assessed as increase in BMP2 mRNA expression after 48 hrs in presence of ascorbic acid and beta-glycerophosphate by real-time PCR analysis; format: cell-based
MC3T3-E1 [8] = assay: Upregulation of beta-catenin protein expression in mouse MC3T3-E1 cells after 48 hrs in presence of ascorbic acid and beta-glycerophosphate by Western blot analysis; format: functional, cell-based
Mus musculus [9] = species: Mus musculus; assay: Activation of Wnt signaling pathway in mouse MC3T3-E1 cells assessed as upregulation of cyclin D1 protein expression after 48 hrs in presence of ascorbic acid and beta-glycerophosphate by Western blot analysis; format: cell-based
Summary of the method: (§1)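 MC3T3-E1 cells with 400 μM ascorbic acid and 5 mM β-glycerophosphate, with or without compound, for 48 h. Whole-cell lysates (40−50 μg, BCA) separated by SDS-PAGE, blotted to PVDF. c-Myc and cyclin D1 probed with primary antibodies, then secondary antibody for 90 min, read by chemiluminescence.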

Mus musculus [10] = species: Mus musculus; assay: Activation of Wnt signaling pathway in mouse MC3T3-E1 cells assessed as upregulation of C-Myc protein expression after 48 hrs in presence of ascorbic acid and beta-glycerophosphate by Western blot analysis; format: cell-based; summary of the method: as §1
Osteoclast = assay: Inhibition of RANKL/M-CSF-induced osteoclast differentiation in mouse bone marrow-derived osteoclasts assessed as reduction in formation of TRAP-positive cells after 5 days; format: functional, cell-based
Summary of the method: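 Bone marrow cells from 4-week-old mice were primed 24 h with 30 ng/mL M-CSF, then cultured with 100 ng/mL RANKL plus 30 ng/mL M-CSF. Compound was present or absent and medium was renewed every 2 days. On day 5 cells were fixed in 4% paraformaldehyde and TRAP-stained 1 h at 37 °C. Multinucleated TRAP-positive cells with ≥3 nuclei were counted as osteoclasts.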

Mus musculus [11] = assay: Anti-osteoporotic activity in po dosed OVX-induced bone loss ICR mouse model assessed as increase in bone mineral density administered for 12 weeks by microcomputed tomography; format: functional, organism-based
Mus musculus [12] = assay: Anti-osteoporotic activity in ovariectomized ICR mouse assessed as increase in ratio of bone volume to tissue volume of femur at 2 to 10 mg/kg, po after 12 weeks by microcomputed tomography; format: functional, organism-based
Mus musculus [13] = assay: Anti-osteoporotic activity in ovariectomized ICR mouse assessed as increase in trabecular number in femur at 2 to 10 mg/kg, po after 12 weeks by microcomputed tomography; format: functional, organism-based
Mus musculus [14] = assay: Anti-osteoporotic activity in ovariectomized ICR mouse assessed as increase in trabecular thickness in femur at 2 to 10 mg/kg, po after 12 weeks by microcomputed tomography; format: functional, organism-based
Mus musculus [15] = assay: Decrease in OVX-induced increase in body weight in ICR mouse at 2 to 10 mg/kg, po for 12 weeks; format: functional, organism-based
Mus musculus [16] = assay: Effect on calcium level in serum of OVX-induced bone loss ICR mouse model at 10 mg/kg, po for 12 weeks by ELISA (reference value: 9.3 +/- 0.3 mg/dl); format: functional
Mus musculus [17] = assay: Effect on […] level in serum of OVX-induced bone loss ICR mouse model at 10 mg/kg, po for 12 weeks by ELISA (reference value: 8.2 +/- 0.4 mg/dl); format: functional
Mus musculus [18] = assay: Effect on TRAP activity in serum of OVX-induced bone loss ICR mouse model at 2 mg/kg, po for 12 weeks (reference value: 19.8 +/- 1.0 U/L); format: functional
Mus musculus [19] = assay: Effect on TRAP activity in serum of OVX-induced bone loss ICR mouse model at 5 mg/kg, po for 12 weeks (reference value: 19.8 +/- 1.0 U/L); format: functional
Mus musculus [20] = assay: Effect on TRAP activity in serum of OVX-induced bone loss ICR mouse model at 10 mg/kg, po for 12 weeks (reference value: 19.8 +/- 1.0 U/L); format: functional
Mus musculus [21] = assay: Effect on osteocalcin level in serum of OVX-induced bone loss ICR mouse model at 2 mg/kg, po for 12 weeks by ELISA (reference value: 176.9 +/- 4.7 ng/ml); format: functional
Mus musculus [22] = assay: Effect on osteocalcin level in serum of OVX-induced bone loss ICR mouse model at 5 mg/kg, po for 12 weeks by ELISA (reference value: 176.9 +/- 4.7 ng/ml); format: functional
Mus musculus [23] = assay: Effect on osteocalcin level in serum of OVX-induced bone loss ICR mouse model at 10 mg/kg, po for 12 weeks by ELISA (reference value: 176.9 +/- 4.7 ng/ml); format: functional
Mus musculus [24] = assay: Effect on C-terminal telopeptide level in serum of OVX-induced bone loss ICR mouse model at 2 mg/kg, po for 12 weeks by ELISA (reference value: 95.7 +/- 3.8 ng/ml); format: functional
MC3T3-E1 [25] = assay: Induction of OCN mRNA expression in mouse MC3T3-E1 cells up to 4 uM after 48 hrs in presence of ascorbic acid and beta-glycerophosphate by real-time PCR analysis

C[C@]1(OC(=O)/C=C/c2ccccc2)C[C@@H](O)[C@]2(O)C=CO[C@@H](O[C@@H]3O[C@H](CO)[C@@H](O)[C@H](O)[C@H]3O)[C@@H]21 [HARPAGOSIDE]
viability at 72 h [1]: > 90%
Activity (MC3T3-E1 [2]): Active
Activity (MC3T3-E1 [3]): Active
Activity (MC3T3-E1 [4]): Active
Activity (MC3T3-E1 [5]): Dose-dependent effect
Activity (MC3T3-E1 [6]): Dose-dependent effect
Activity (Mus musculus [7]): Dose-dependent effect
Activity (MC3T3-E1 [8]): Dose-dependent effect
Activity (Mus musculus [9]): Dose-dependent effect
Activity (Mus musculus [10]): Dose-dependent effect
inhibition (Osteoclast): Active
Activity (Mus musculus [11]): Dose-dependent effect
Activity (Mus musculus [12]): Active
Activity (Mus musculus [13]): Active
Activity (Mus musculus [14]): Active
Activity (Mus musculus [15]): Active
Activity (Mus musculus [16]): 10.3 mg/dL
Activity (Mus musculus [17]): 8.2 mg/dL
Activity (Mus musculus [18]): 10.4 U/L
Activity (Mus musculus [19]): 8.9 U/L
Activity (Mus musculus [20]): 7.7 U/L
Activity (Mus musculus [21]): 170 ng/mL
Activity (Mus musculus [22]): 162.7 ng/mL
Activity (Mus musculus [23]): 156.9 ng/mL
Activity (Mus musculus [24]): 88.5 ng/mL
Activity (MC3T3-E1 [25]): Active
